Experimental data taken from ChEMBL document CHEMBL1138564, “Microwave-induced synthesis and anti-microbial activities of 7,10,11,12-tetrahydrobenzo[c]acridin-8(9H)-one derivatives” (2009).
Converted amounts (≈) assume the structure as drawn. The source made the active and inactive calls. The calls are words filed in the database; no cut-off is given here.

Key:
Type in all cases: functional
[1] = system: Escherichia coli; assay: Antimicrobial activity against Escherichia coli NCIM 2065 at 1000 ug/disk after 24 hrs by disk diffusion method; settings: NCIM 2065, 24 h, read-out: DIZ
Procedure, shortened: (§1)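 Disc diffusion on Mueller–Hinton agar. 100 µl of bacterial suspension at 10⁸ CFU/ml is spread on the plate. Discs carry test compounds at two loadings, dissolved in DMSO; DMSO alone serves as negative control. Ofloxacin disc is the positive reference. Plates are incubated at 37 °C for 24 h, and the inhibition zone diameter is measured.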

[2] = system: Bacillus subtilis; assay: Antimicrobial activity against Bacillus subtilis NCIM 2063 at 1000 ug/disk after 24 hrs by disk diffusion method; settings: NCIM 2063, 24 h, read-out: DIZ; procedure, shortened: as §1
[3] = system: Bacillus cereus; assay: Antimicrobial activity against Bacillus cereus NCIM 2155 at 500 ug/disk after 24 hrs by disk diffusion method; settings: NCIM 2155, 24 h, read-out: DIZ; procedure, shortened: as §1
[4] = system: Bacillus cereus; assay: Antimicrobial activity against Bacillus cereus NCIM 2155 at 1000 ug/disk after 24 hrs by disk diffusion method; settings: NCIM 2155, 24 h, read-out: DIZ; procedure, shortened: as §1
[5] = system: Aliivibrio fischeri; assay: Antimicrobial activity against Vibrio fischeri NCIM 2154 at 500 ug/disk after 24 hrs by disk diffusion method; settings: for zone of inhibition at 500 µg/disc: NCIM 2154, 24 h, read-out: DIZ
Procedure, shortened: (§2)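 Disc diffusion. 100 µl of bacterial suspension at 10⁸ CFU/ml was spread on Mueller–Hinton agar. Discs loaded with test compound dissolved in DMSO were placed on the lawn, with a DMSO-only disc as negative control. Plates were incubated at 37 °C for 24 h, and the inhibition zone diameter was measured.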

[6] = system: Aliivibrio fischeri; assay: Antimicrobial activity against Vibrio fischeri NCIM 2154 at 1000 ug/disk after 24 hrs by disk diffusion method; settings: for zone of inhibition at 1000 µg/disc: NCIM 2154, 24 h, read-out: DIZ; procedure, shortened: as §2
[7] = system: Rhodococcus corynebacterioides; assay: Antimicrobial activity against Corynebacterium rubrum NCIM 2252 at 500 ug/disk after 24 hrs by disk diffusion method; settings: Rhodococcoides corynebacterioides; procedure, shortened: as §1
[8] = system: Rhodococcus corynebacterioides; assay: Antimicrobial activity against Corynebacterium rubrum NCIM 2252 at 1000 ug/disk after 24 hrs by disk diffusion method; settings: Rhodococcoides corynebacterioides; procedure, shortened: as §1
[9] = system: Staphylococcus; assay: Antimicrobial activity against Staphylococcus albus NCIM 2178 at 1000 ug/disk after 24 hrs by disk diffusion method; procedure, shortened: as §2
[10] = system: Proteus vulgaris; assay: Antimicrobial activity against Proteus vulgaris NCIM 2027 at 500 ug/disk after 24 hrs by disk diffusion method; procedure, shortened: as §1
[11] = system: Proteus vulgaris; assay: Antimicrobial activity against Proteus vulgaris NCIM 2027 at 1000 ug/disk after 24 hrs by disk diffusion method; procedure, shortened: as §1
[12] = system: Aspergillus flavus; assay: Antimicrobial activity against Aspergillus flavus NCIM 902 at 1000 ug/disk after 72 hrs by disk diffusion method; settings: NCIM 902, 72 h, read-out: DIZ
Procedure, shortened: (§3)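 Disc diffusion on Sabouraud's dextrose agar. 100 µl of fungal suspension at 10⁶ CFU/ml is spread on the plate. Discs carry test compounds at two loadings in DMSO; DMSO alone is the negative control. Clotrimazole disc is the positive reference. Plates are incubated at 27 °C for 72 h, and the zone of inhibition diameter is measured.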

[13] = system: Rhodotorula mucilaginosa; assay: Antimicrobial activity against Rhodotorula rubra NCIM 3174 at 500 ug/disk after 72 hrs by disk diffusion method; settings: NCIM 3174, 72 h, read-out: DIZ
Procedure, shortened: (§4)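 Fungal disc diffusion. 100 µl of suspension at 10⁶ CFU/ml was spread on Sabouraud's dextrose agar. Discs carrying test compound in DMSO were applied, with a DMSO-only disc as negative control. Plates were incubated at 27 °C for 72 h, and the zone of inhibition diameter was measured.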

[14] = system: Rhodotorula mucilaginosa; assay: Antimicrobial activity against Rhodotorula rubra NCIM 3174 at 1000 ug/disk after 72 hrs by disk diffusion method; settings: NCIM 3174, 72 h, read-out: DIZ; procedure, shortened: as §4
[15] = system: Aspergillus fumigatus; assay: Antimicrobial activity against Aspergillus fumigatus NCIM 902 at 500 ug/disk after 72 hrs by disk diffusion method; procedure, shortened: as §3
[16] = system: Aspergillus fumigatus; assay: Antimicrobial activity against Aspergillus fumigatus NCIM 902 at 1000 ug/disk after 72 hrs by disk diffusion method; settings: NCIM 902, 72 h, read-out: DIZ; procedure, shortened: as §3
[17] = system: Aspergillus parasiticus; assay: Antimicrobial activity against Aspergillus parasiticus NCIM 904 at 1000 ug/disk after 72 hrs by disk diffusion method; settings: NCIM 904, 72 h, read-out: DIZ; procedure, shortened: as §3
[18] = system: Penicillium chrysogenum; assay: Antimicrobial activity against Penicillium chrysogenum NCIM 707 at 500 ug/disk after 72 hrs by disk diffusion method; procedure, shortened: as §3
[19] = system: Penicillium chrysogenum; assay: Antimicrobial activity against Penicillium chrysogenum NCIM 707 at 1000 ug/disk after 72 hrs by disk diffusion method; settings: for zone of inhibition at 1000 µg/disc: NCIM 707, 72 h, read-out: DIZ; procedure, shortened: as §3
[20] = system: Lipomyces lipofer; assay: Antimicrobial activity against Lipomyces lipofer NCIM 3252 at 500 ug/disk after 72 hrs by disk diffusion method; settings: for zone of inhibition at 500 µg/disc: NCIM 3252, 72 h, read-out: DIZ; procedure, shortened: as §3
[21] = system: Lipomyces lipofer; assay: Antimicrobial activity against Lipomyces lipofer NCIM 3252 at 1000 ug/disk after 72 hrs by disk diffusion method; settings: for zone of inhibition at 1000 µg/disc: NCIM 3252, 72 h, read-out: DIZ; procedure, shortened: as §3
[22] = system: Klebsiella aerogenes; assay: Antimicrobial activity against Klebsiella aerogenes NCIM 2239 at 1000 ug/disk after 24 hrs by disk diffusion method; settings: for zone of inhibition at 1000 µg/disc: NCIM 2239, 24 h, read-out: DIZ; procedure, shortened: as §1
[23] = system: Pseudomonas aeruginosa; assay: Antimicrobial activity against Pseudomonas aeruginosa NCIM 2200 at 1000 ug/disk after 24 hrs by disk diffusion method; procedure, shortened: as §1
[24] = system: Aspergillus flavus; assay: Antimicrobial activity against Aspergillus flavus NCIM 902 after 72 hrs by serial dilution method; settings: NCIM 535, 72 h, in the assay text read “NCIM 535” for “NCIM 902”
Procedure, shortened: (§5)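 MIC by broth dilution in Sabouraud's dextrose broth, only for fungi sensitive in disc diffusion. Two-fold serial dilutions of compounds are made in 1 ml broth per tube, range 3.9 to 1000. Inoculated tubes are incubated at 27 °C for 72 h.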

[25] = system: Rhodotorula mucilaginosa; assay: Antimicrobial activity against Rhodotorula rubra NCIM 3174 after 72 hrs by serial dilution method; settings: NCIM 3174, 72 h
Procedure, shortened: (§6)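 MIC by broth dilution in Sabouraud's dextrose broth, run only on fungi found sensitive in the disc assay. Twofold serial dilutions were made in 1 ml broth per tube, covering 3.9 to 1000. Inoculated tubes were incubated at 27 °C for 72 h.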

[26] = system: Aspergillus parasiticus; assay: Antimicrobial activity against Aspergillus parasiticus NCIM 904 after 72 hrs by serial dilution method; settings: NCIM 904, 72 h; procedure, shortened: as §5
[27] = system: Trichoderma viride; assay: Antimicrobial activity against Trichoderma viride NCIM 1195 after 72 hrs by serial dilution method; settings: NCIM 1195, 72 h; procedure, shortened: as §6
[28] = system: Trichoderma viride; assay: Antimicrobial activity against Trichoderma viride NCIM 1195 at 500 ug/disk after 72 hrs by disk diffusion method; settings: NCIM 1195, 72 h, read-out: DIZ; procedure, shortened: as §4
[29] = system: Trichoderma viride; assay: Antimicrobial activity against Trichoderma viride NCIM 1195 at 1000 ug/disk after 72 hrs by disk diffusion method; settings: NCIM 1195, 72 h, read-out: DIZ; procedure, shortened: as §4
[30] = system: Escherichia coli; assay: Antimicrobial activity against Escherichia coli NCIM 2065 after 24 hrs by serial dilution method; settings: NCIM 2065, 24 h
Procedure, shortened: (§7)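 Broth dilution MIC in nutrient broth, run only for organisms found sensitive in disc diffusion. Compounds are two-fold serially diluted in 1 ml sterile broth per tube, spanning 3.9 to 1000. Inoculated tubes are incubated at 37 °C for 24 h.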

[31] = system: Bacillus subtilis; assay: Antimicrobial activity against Bacillus subtilis NCIM 2063 after 24 hrs by serial dilution method; settings: NCIM 2063, 24 h; procedure, shortened: as §7
[32] = system: Aliivibrio fischeri; assay: Antimicrobial activity against Vibrio fischeri NCIM 2154 after 24 hrs by serial dilution method; settings: NCIM 2154, 24 h

Structure (SMILES)	zone of inhibition at 1000 µg/disc [1]	zone of inhibition at 1000 µg/disc [2]	zone of inhibition at 500 µg/disc [3]	zone of inhibition at 1000 µg/disc [4]	zone of inhibition at 500 µg/disc [5]	zone of inhibition at 1000 µg/disc [6]	diameter of the inhibition zone (DIZ) [7]	zone of inhibition at 1000 µg/disc [12]	zone of inhibition at 500 µg/disc [13]	zone of inhibition at 1000 µg/disc [14]	zone of inhibition at 1000 µg/disc [16]	zone of inhibition at 1000 µg/disc [17]	MIC [24]	MIC [25]	MIC [26]	MIC [27]	zone of inhibition at 500 µg/disc [28]	zone of inhibition at 1000 µg/disc [29]	MIC [30]	MIC [31]	other results
CC1(C)CC(=O)C2=C(C1)Nc1c(ccc3ccccc13)C2c1ccccc1Cl (stereo not given)	8 mm	8 mm	8 mm	11 mm	7 mm	9 mm	inactive	10 mm	10 mm	13 mm	8 mm	10 mm	62.5 µg/mL (≈ 161 µM)	15.6 µg/mL (≈ 40.2 µM)	62.5 µg/mL (≈ 161 µM)	125 µg/mL (≈ 322 µM)	7 mm	8 mm	125 µg/mL (≈ 322 µM)	62.5 µg/mL (≈ 161 µM)	diameter of the inhibition zone (DIZ) [8]: inactive; diameter of the inhibition zone (DIZ) [9]: inactive; diameter of the inhibition zone (DIZ) [10]: inactive; diameter of the inhibition zone (DIZ) [11]: inactive; diameter of the inhibition zone (DIZ) [15]: inactive; diameter of the inhibition zone (DIZ) [18]: inactive; diameter of the inhibition zone (DIZ) [19]: inactive; zone of inhibition at 500 µg/disc [20]: 7 mm; zone of inhibition at 1000 µg/disc [21]: 10 mm; zone of inhibition at 1000 µg/disc [22]: 9 mm; diameter of the inhibition zone (DIZ) [23]: inactive; MIC [32]: 62.5 µg/mL (≈ 161 µM)
O=C1CCCC2=C1C(c1ccccc1O)c1ccc3ccccc3c1N2 (stereo not given)	9 mm	10 mm	7 mm	8 mm	–	–	inactive	11 mm	11 mm	13 mm	12 mm	10 mm	31.2 µg/mL (≈ 91.4 µM)	15.6 µg/mL (≈ 45.7 µM)	62.5 µg/mL (≈ 183 µM)	62.5 µg/mL (≈ 183 µM)	9 mm	10 mm	125 µg/mL (≈ 366 µM)	62.5 µg/mL (≈ 183 µM)	diameter of the inhibition zone (DIZ) [5]: inactive; diameter of the inhibition zone (DIZ) [6]: inactive; diameter of the inhibition zone (DIZ) [8]: inactive; diameter of the inhibition zone (DIZ) [9]: inactive; diameter of the inhibition zone (DIZ) [10]: inactive; diameter of the inhibition zone (DIZ) [11]: inactive; diameter of the inhibition zone (DIZ) [15]: inactive; diameter of the inhibition zone (DIZ) [18]: inactive; zone of inhibition at 1000 µg/disc [19]: 9 mm; diameter of the inhibition zone (DIZ) [20]: inactive; diameter of the inhibition zone (DIZ) [21]: inactive; diameter of the inhibition zone (DIZ) [22]: inactive; diameter of the inhibition zone (DIZ) [23]: inactive
CC1(C)CC(=O)C2=C(C1)Nc1c(ccc3ccccc13)C2c1cccc([N+](=O)[O-])c1 (stereo not given)	15 mm	11 mm	10 mm	13 mm	7 mm	10 mm	–	13 mm	10 mm	15 mm	10 mm	16 mm	15.6 µg/mL (≈ 39.2 µM)	7.8 µg/mL (≈ 19.6 µM)	3.9 µg/mL (≈ 9.79 µM)	31.2 µg/mL (≈ 78.3 µM)	10 mm	12 mm	3.9 µg/mL (≈ 9.79 µM)	31.2 µg/mL (≈ 78.3 µM)	zone of inhibition at 500 µg/disc ([7]; NCIM 2252, 24 h, read-out: DIZ): 8 mm; zone of inhibition at 1000 µg/disc ([8]; NCIM 2252, 24 h, read-out: DIZ): 9 mm; zone of inhibition at 1000 µg/disc ([9]; NCIM 2178, 24 h, read-out: DIZ): 9 mm; zone of inhibition at 500 µg/disc ([10]; NCIM 2027, 24 h, read-out: DIZ): 7 mm; zone of inhibition at 1000 µg/disc ([11]; NCIM 2027, 24 h, read-out: DIZ): 9 mm; zone of inhibition at 500 µg/disc ([15]; NCIM 902, 72 h, read-out: DIZ): 8 mm; zone of inhibition at 500 µg/disc ([18]; NCIM 707, 72 h, read-out: DIZ): 8 mm; zone of inhibition at 1000 µg/disc [19]: 11 mm; zone of inhibition at 500 µg/disc [20]: 8 mm; zone of inhibition at 1000 µg/disc [21]: 11 mm; zone of inhibition at 1000 µg/disc [22]: 11 mm; zone of inhibition at 1000 µg/disc ([23]; NCIM 2200, 24 h, read-out: DIZ): 8 mm; MIC [32]: 62.5 µg/mL (≈ 157 µM)
